High-throughput results: PubChem BioAssay, several laboratories
Only some compounds are listed: those with a hit (about 4.9% of all), similar ones and a draw of the others.
STAT3 activator = STAT3 signaling activation. activation (% of control), % at 5.6 µM. 190,000 compounds, 0.91% hits. U3A cells, IL-6 STAT3-luciferase reporter, luminescence; 100% = signal with IL-6 EC80 alone;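 active means activation above the screen-wide mean of compound activation plus 3 SD, cut at about 130% in these data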;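 further: 0% = background luminescence of wells with medium and substrate only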
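Material: STAT3-luciferase reporter U3A cells; Probe or stimulus: IL-6 (33 ng/mL); Incubation: compound pre-incubation 1 h before IL-6, then 6 h stimulation at 37 °C; Technique: luminescence from STAT3-driven luciferase reporter; Evaluation: % activation versus median of IL-6-stimulated wells; Controls: IL-6-only high control.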
NF-kB expr up = compounds increasing NF-kB expression in human neuronal cells; fold change at 12.5 µM; AID 1239; NF-kB reporter expression; stronger effect = higher value; 190,000 compounds, 1.6% hits; in the data active means fold change above about 3.3
STAT1 activator = increases IFN-gamma driven STAT1 reporter signal; 200,000 compounds, 2.6% hits; AID 932; activation (% of control), % at 5.5 µM; NIH 3T3 STAT1-luciferase reporter, luminescence; 100% = IFN-gamma alone, no compound;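 active means activation above the screen-wide mean activation plus 3 SD, cut at about 130% in these data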;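 further: raw ratio to IFN-gamma control signal so 100% means no change and 0% no light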
APP 5'UTR act = APP 5'UTR luciferase reporter activation. SH-SY5Y APP 5'UTR luciferase reporter, luminescence; zero percent = DMSO vehicle wells. activation, % at 2 µM. 190,000 compounds, 1% hits. AID 1276;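 active means activation above a set limit, based on mean plus 3 SD of controls, cut at about 140% in these data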
STAT1 inh = reduces IFN-gamma driven STAT1 reporter signal; NIH 3T3 STAT1-luciferase reporter, luminescence; inhibition, % at 5.5 µM; 200,000 compounds, 0.35% hits;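 active means inhibition above a set limit, the mean inhibition across all tested compounds plus 3 SD, cut at about 34% in these data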;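 further: 0% = IFN-gamma with DMSO and 100% = IFN-gamma with 300 µM nifuroxazide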
STAT3 blocker = reduces IL-6 driven STAT3 reporter signal; AID 862; U3A cells, IL-6 STAT3-luciferase reporter, luminescence; host cell line lacks STAT1; inhibition, % at 5.5 µM; 190,000 compounds, 0.89% hits;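 active means inhibition above the mean inhibition across all screened compounds plus 3 SD, cut at about 44% in these data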;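 further: 0% = DMSO only wells and 100% = 100 µM nifuroxazide control wells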
* marks the source's active call; other numbers are inactive results; . = not tested or not shown.

SMILES	STAT3 activator	NF-kB expr up	STAT1 activator	APP 5'UTR act	STAT1 inh	STAT3 blocker
O=C(c1cccn(Cc2ccc(Cl)c(Cl)c2)c1=O)N1CCOCC1	104	1.1	103	-7	-3	5
CCn1c2ccccc2c2cc(NC(=O)c3cc(OC)c(OC)c(OC)c3)ccc21	116	3.2	103	-8	-3	-8
Cc1ccccc1CC1(CO)CCCN(Cc2nc(-c3cccs3)oc2C)C1 (centres undefined)	103	1.5	104	-2	-4	2
Cn1c(C(C#N)C(=O)Cc2cccc3ccccc23)nc2ccccc21 (centres undefined)	102	1.2	102	11	-3	4
Oc1c(C=NCc2ccccc2)sc2ccccc12	103	3.5*	143*	11	-48	-2
Nc1cc(-c2nn[nH]n2)ccc1F	95	1	96	7	5	10
Nc1cc(N)cc(-c2nc3ccccc3[nH]2)c1	118	0.56	109	15	-10	-14
c1cncc(-c2nnc(SCCSc3nnc(-c4cccnc4)o3)o2)c1	97	.	97	-7	3	7
Cc1ccc(C(=O)COC(=O)c2cccc(NC(=O)c3ccc([N+](=O)[O-])cc3[N+](=O)[O-])c2)cc1	65	3	61	164*	43*	46*
CNc1nc(-c2ccc([N+](=O)[O-])cc2)cs1	84	2.1	137*	34	-40	23
CCOC(=O)c1sc(NC(=O)c2ccccc2)cc1C	94	6.7*	145*	117	-49	15
Cc1cc(C)nc(NC(N)=NCCc2c[nH]c3ccccc23)n1	63	0.76	66	-2	37*	46*
Cc1c(SCCO)c(=O)[nH]c2cc3c(cc12)OCO3	103	1.5	103	.	-2	-4
COc1ccc(C(=O)Nc2nc3ccccc3[nH]2)cc1OC	85	2.4	129*	92	-31	20
O=c1oc2ccccc2cc1-c1nc2ccccc2o1	105	4.4*	122	152*	-24	-1
CC(C)NC(=O)CN1CCC(c2ccccc2)C(O)C1 (centres undefined)	106	0.9	104	17	-6	-5
CC1CCc2c(C(=O)Nc3nccs3)csc2C1 (centres undefined)	109	4.1*	116	60	-17	-8
CCC(=O)Nc1ccc(C(=O)OCc2ccccc2)cc1	98	1.3	132*	24	-35	4
N/C(=N\OC(=O)CCCOc1ccc(Cl)cc1Cl)c1ccccn1	99	1	96	-12	3	9
COc1ccc(-c2csc(N(CCc3ccc(OC)c(OC)c3)C(=O)COc3ccccc3)n2)cc1	96	0.81	101	-2	4	14
O=C(COc1ncnc2ccccc12)c1ccc(Cl)cc1	96	1.2	134*	30	-38	13
O=C(CCS(=O)(=O)c1ccccc1)Nc1ccc2c(c1)OCO2	113	2.2	136*	-2	-37	-15
c1ccc(Cc2cc(-c3ccccc3)on2)cc1	115	1.9	132*	33	-35	-15
COc1cccc2sc(Nc3nc4ccc(NC(C)=O)cc4s3)nc12	104	1.1	132*	-14	-35	-5
CC(=O)N1CCN(c2ccc(NC(=O)c3ccc(OCc4ccccc4)cc3)cc2)CC1	97	1.1	99	29	0	11
SMILES	STAT3 activator	NF-kB expr up	STAT1 activator	APP 5'UTR act	STAT1 inh	STAT3 blocker
Cc1ccc(/C=C/C(=O)Nc2ncc(C)s2)o1	105	3.1	147*	121	-52	-6
CCn1c([N+](=O)[O-])nc2c1c(=O)[nH]c(=O)n2C	97	4.8*	83	-1	18	3
Cc1ccccc1NC(=O)COC(=O)CN1C(=O)NC(C)(C)C1=O	100	1.1	108	-2	-5	1
O=C(/C=C/Nc1ccc(F)cc1)c1ccco1	77	5.1*	127	146*	-24	29
CN(C)CCNS(=O)(=O)c1ccc(N2CCN(c3ccc(F)cc3)CC2)c([N+](=O)[O-])c1	97	1	93	-11	8	3
COc1ccc(-n2c(C)cc(C(=O)CSc3ccc(NC(C)=O)cc3)c2C)cc1	102	1.3	106	7	-7	-1
COCc1cc(C)nc(SCC[N+](C)(C)CC(=O)Nc2cccc(C(F)(F)F)c2)c1C#N	104	1.2	104	-2	-6	-4
Cc1cc(C(=O)Cn2nnc3ccccc3c2=O)c(C)n1-c1c(C)n(C)n(-c2ccccc2)c1=O	99	0.94	101	1	-1	6
O=C1CN(C(=O)COC(=O)CNS(=O)(=O)/C=C/c2ccccc2)c2ccccc2N1	94	1.2	100	8	-1	10
C#CCOCCOCCOCCNc1nc(N2CCN(C(=O)[C@H](CCCCN)n3cc([C@@H](N)CO)nn3)CC2)nc(N2CCN(C(=O)[C@H](Cc3cc4ccccc4[nH]3)n3cc([C@@H](N)CC(C)C)nn3)CC2)n1	.	1	104	-9	-3	.
Cn1c(NCc2c[nH]c3ccccc23)nc2ccccc21	141*	3.3*	139*	113	-43	-43
COc1ccc(OCc2cccc(C(=O)NN)c2)cc1	19	2.5	43	80	65*	98*
CNc1ncc(C(=O)c2ccc(Cl)cc2)s1	93	4*	114	97	-16	10
O=C(Oc1oc(-c2ccco2)nc1C=Nc1ccccc1)c1ccoc1	100	2.3	104	-16	-4	6
O=C(Cn1ncc(N2CCOCC2)c(Br)c1=O)c1ccc(Cl)cc1	94	0.93	114	26	-17	9
COc1ccc(C(=O)Nc2nc(-c3cccs3)c(NC(C)=O)s2)cc1	96	2	79	-15	25	7
Cc1cccnc1NC(=S)NCCc1ccccc1	92	2.1	130*	62	-35	16
CCCCCCCCCC[n+]1cccc2c3ccccc3ccc21	29	1.8	52	-24	51*	87*
CC(=O)c1ccc(-c2nc3ccccc3n2C)o1	90	2.2	130*	40	-32	15
COc1ccc(/C=N/NC(=O)c2nonc2C)cc1	77	1.6	129*	1	-32	30
Cn1/c(=N\NC(=O)c2ccccc2Cl)sc2ccccc21	110	1.6	118	54	-20	2
COC(=O)C1=C(C)NC(=S)NC1c1sccc1C (centres undefined)	100	1.1	93	-9	8	8
O=C(O)C1CC=CCC1C(=O)NCCc1cccc(Cl)c1 (centres undefined)	98	1.1	87	-7	14	5
O=C(Nc1ccccc1)OCCCc1ccccc1	92	2.6	140*	33	-45	12
CCCOc1ccc(C(=O)Nn2c(C)nc3ccccc3c2=O)cc1	104	1.5	100	-6	0	-3
Nc1ccc2oc(C3CCCCC3)nc2c1	106	1.6	132*	38	-34	-1
CC(=O)c1cnc2c(-c3ccc(Cl)cc3)c(C)nn2c1C	88	1.3	102	7	-3	16
